Screening results from PubChem.
SENP8 block-1: human SENP8 protease inhibitors, primary screen, biochemical, fluorescence, Nedd8 protein substrate, uHTS | Sentrin-specific protease 8 (Homo sapiens), Q96LD8 | recombinant SENP8 | inhibition, % at 20 µM | 360,000 tested, 0.64% active | AID 602440, 2012; in the data active = inhibition mostly above about 40%, no sharp cut-off; inactive = mostly below about 27%
UBC13 polyUb: UBC13 polyubiquitin chain formation inhibitors, primary screen, biochemical, TR-FRET, uHTS. 330,000 tested, 0.47% active. Ubiquitin-conjugating enzyme E2 N (Homo sapiens), P61088. AID 485273, 2010. inhibition, % at 20 µM; in the data active = inhibition above about 45%, passing the limit was not always enough
SENP6 inh: SENP6 protease inhibitors, primary screen, biochemical, luminescence, uHTS | Recombinant SENP6 catalytic domain, aminoluciferin luminescence | inhibition, % at 10 µM | AID 2599, 2010 | 330,000 tested, 1.8% active | Sentrin-specific protease 6 (Homo sapiens), Q9GZR1;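 active = inhibition above about 50% at the single tested dose, limit read from the data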
Target sequence (Q9GZR1 628-1112 limits assumed): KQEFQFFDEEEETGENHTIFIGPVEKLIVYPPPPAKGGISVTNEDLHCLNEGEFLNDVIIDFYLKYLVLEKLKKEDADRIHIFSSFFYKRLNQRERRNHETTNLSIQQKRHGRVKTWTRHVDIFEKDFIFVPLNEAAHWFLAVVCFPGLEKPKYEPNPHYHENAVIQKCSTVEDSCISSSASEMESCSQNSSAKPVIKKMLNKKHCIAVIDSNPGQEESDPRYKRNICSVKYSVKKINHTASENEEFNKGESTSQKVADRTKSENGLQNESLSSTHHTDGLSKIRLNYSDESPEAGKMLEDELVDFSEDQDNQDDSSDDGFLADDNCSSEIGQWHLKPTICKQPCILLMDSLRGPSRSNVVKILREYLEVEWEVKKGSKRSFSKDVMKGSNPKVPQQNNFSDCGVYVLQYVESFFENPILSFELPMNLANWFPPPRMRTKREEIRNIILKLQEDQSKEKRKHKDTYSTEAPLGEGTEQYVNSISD
SENP7 block: SENP7 protease inhibitors, primary screen, biochemical, luminescence, uHTS; 330,000 tested, 1.5% active; inhibition, % at 5 µM; AID 434973, 2010; recombinant SENP7, Z-RLRGG-aminoluciferin luminescence, 40 min;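 active = inhibition above about 50% at the single test dose, limit read from the data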
Apaf1 inhib: inhibitors of human Apaf-1 apoptosome, primary screen, biochemical, DEVD-Rh110 fluorescence, uHTS; 330,000 tested, 0.71% active; reconstituted apoptosome caspase-3 activity; AID 489030, 2010; Apoptotic protease-activating factor 1 (Homo sapiens), O14727; inhibition, % at 20 µM; active = inhibition of at least 40% at 20 µM
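Assay system – apoptosome proteins · Medium – Hepes buffer, pH 7.5 · Also added – cytochrome c with DEVD-Rh110 · Timing – 30 min compound preincubation, 50 min activation, room temperature · Detection – Rh110 fluorescence, excitation 480 nm, emission 540 nm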
SENP8 block-2: SENP8 protease inhibitors, primary screen, biochemical, luminescence. Sentrin-specific protease 8 (Homo sapiens), Q96LD8. purified SENP8, Z-RLRGG-aminoluciferin cleavage. inhibition, % at 10 µM. 330,000 tested, 1.2% active; in the data active = inhibition above about 50%
SENP8 conf: SENP8 protease inhibitors, retest, confirmation, biochemical, luminescence, single concentration; inhibition, % at 12.5 µM; Recombinant SENP8, Z-RLRGG-aminoluciferin luminescence, 60 min; shares compounds with SENP7 block; 6,200 tested, 40% active;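 active = mean inhibition across replicates above about 50%, limit read from the data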
SENP6 conf: SENP6 protease inhibitors, confirmation, biochemical, luminescence, single concentration. shares compounds with SENP7 block. recombinant SENP6, Z-RLRGG-aminoluciferin luminescence. inhibition, % at 12.5 µM. 6,200 tested, 58% active. AID 488915, 2010
SENP7 conf: SENP7 protease inhibitors, retest, confirmation, biochemical, luminescence, single concentration; shares compounds with SENP7 block; recombinant SENP7, Z-RLRGG-aminoluciferin luminescence, 40 min; inhibition, % at 12.5 µM; 6,200 tested, 69% active; AID 488917, 2010
Casp3 SENP sel: caspase-3 protease inhibitors, confirmation, selectivity assay for SENP inhibitor project, biochemical, single concentration. shares compounds with SENP7 block. purified caspase-3, Z-DEVD-aminoluciferin luminescence, 60 min. inhibition, % at 12.5 µM. 6,200 tested, 60% active;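 active = mean inhibition above about 50%, limit read from the data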
SENP luc ctr: luminescence interference (SENP counter-screen); shares compounds with SENP7 block; inhibition, % at 12.5 µM; 6,200 tested, 39% active; Pre-incubated SENP8/Z-RLRGG-aminoluciferin, luciferase luminescence interference;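 active = mean inhibition above about 50% when retested at one dose, limit read from the data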
A number is an active result; - = inactive; . = not tested or not shown. Compounds with a hit are over-represented: about 3% of the library has one in this group of screens.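 The calls were made as follows, unless noted: active = mean inhibition above about 50% in the one-dose retest (limit read from the data); inactive = the rest.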

SMILES | SENP8 block-1 | UBC13 polyUb | SENP6 inh | SENP7 block | Apaf1 inhib | SENP8 block-2 | SENP8 conf | SENP6 conf | SENP7 conf | Casp3 SENP sel | SENP luc ctr
COc1ccc(C2=NO[C@@](CC(=O)O)(C(=O)Nc3ccc4c(c3)OCCO4)C2)cc1 | - | - | - | - | - | - | . | . | . | . | .
Fc1ccc(NC(=S)N2N=CCC2c2ccccc2)cc1 (centres undefined) | - | - | 58 | - | - | - | - | - | 66 | - | -
Cc1ccccc1C(=O)Nc1ccc(O)cc1C(=O)O | - | - | - | - | - | - | . | . | . | . | .
Cc1cccc(/C=C/C(=O)c2ccc(NC3=NCCCS3)cc2)c1 | - | - | 93 | 88 | - | 71 | 81 | 68 | - | - | 90
CCOc1ccc2nc(-c3ccccc3)[nH]c2c1 | - | - | 88 | 89 | - | 69 | 85 | 82 | 94 | 85 | 84
O=C(Nc1ccc2c(c1)CCC2)c1ccc(F)cc1 | - | - | 87 | 87 | - | - | 85 | 84 | 96 | 82 | 80
CC1(C)CC(=O)C(N=Nc2ccc(OC(F)F)cc2)=C(O)C1 | - | - | - | - | - | - | . | . | . | . | .
N#Cc1ccccc1OCCN1C(=O)c2ccccc2C1=O | - | - | - | - | - | - | . | . | . | . | .
CN(C)S(=O)(=O)c1ccc(C(=O)N2CCN(S(=O)(=O)c3ccc4c(c3)OCCO4)CC2)cc1 | - | . | . | . | . | . | . | . | . | . | .
CC1=NN(c2ccc(C(=O)O)cc2)C(=O)CC1 | - | - | - | - | - | - | . | . | . | . | .
COc1ccc(-c2nnc(-c3ccccc3O)o2)cc1 | - | - | 80.5 | 93.0 | - | 83.6 | 51.1 | - | 66.8 | 56.2 | -
O=C(Nc1ccc(Cl)cc1)C1=Cc2ccccc2OC1 | - | - | 66 | - | - | - | 53 | 62 | 87 | - | -
N/C(=N\OC(=O)c1cccs1)c1cccc(Br)c1 | - | - | - | 87.5 | - | 80.1 | 87.3 | 88.6 | 99.1 | 89.6 | 82.0
COc1ccc(C(O)C2c3c(cc4c(c3OC)OCO4)CCN2C)c(CO)c1OC (centres undefined) | - | . | . | . | . | . | . | . | . | . | .
CC1(C(=O)NCc2ccco2)Cc2c(-c3ccc(C(N)=O)cc3)ccnc2O1 (centres undefined) | - | . | . | . | . | . | . | . | . | . | .
Cc1ccc(/C(N)=N/OC(=O)c2ccco2)cc1 | - | - | 73 | 95 | - | 89 | 76 | 95 | 102 | 91 | 68
O=C(NC1CCCCCC1)c1cc2ccccc2oc1=O | - | - | 72.8 | 56.4 | - | - | 50.5 | 59.5 | 68.3 | 63.3 | -
CC(=O)/C(N=Nc1ccc(C(=O)O)cc1)=C(\C)O | - | - | 76 | 67 | - | - | 58 | 58 | 87 | 92 | 73
O=C(c1cnn(-c2cccc(F)c2)c1)c1ccccc1O | - | - | 71.1 | 67.9 | - | 57.8 | - | 72.1 | 83.6 | 55.5 | -
CCOC(=O)C1(C)CCCN(C(=O)c2ccc(F)cc2Cl)C1 (centres undefined) | - | . | . | . | . | . | . | . | . | . | .
O=C(NCc1ccccc1CN1CCCC1)c1cc2ccccc2o1 | - | . | . | . | . | . | . | . | . | . | .
